Data taken from ChEMBL document CHEMBL5149984, “Discovery of HN37 as a Potent and Chemically Stable Antiepileptic Drug Candidate” (J Med Chem, 2021).

Columns and labels:
[1] = target: T1, Potassium voltage-gated channel subfamily KQT member 1 (Homo sapiens, UniProt P51787); assay: Agonist activity at human KCNQ1 channel expressed in CHO cells assessed as amplitude change of outward current at 10 uM by patch clamp method; type: cell-based
T1 sequence (P51787 whole entry): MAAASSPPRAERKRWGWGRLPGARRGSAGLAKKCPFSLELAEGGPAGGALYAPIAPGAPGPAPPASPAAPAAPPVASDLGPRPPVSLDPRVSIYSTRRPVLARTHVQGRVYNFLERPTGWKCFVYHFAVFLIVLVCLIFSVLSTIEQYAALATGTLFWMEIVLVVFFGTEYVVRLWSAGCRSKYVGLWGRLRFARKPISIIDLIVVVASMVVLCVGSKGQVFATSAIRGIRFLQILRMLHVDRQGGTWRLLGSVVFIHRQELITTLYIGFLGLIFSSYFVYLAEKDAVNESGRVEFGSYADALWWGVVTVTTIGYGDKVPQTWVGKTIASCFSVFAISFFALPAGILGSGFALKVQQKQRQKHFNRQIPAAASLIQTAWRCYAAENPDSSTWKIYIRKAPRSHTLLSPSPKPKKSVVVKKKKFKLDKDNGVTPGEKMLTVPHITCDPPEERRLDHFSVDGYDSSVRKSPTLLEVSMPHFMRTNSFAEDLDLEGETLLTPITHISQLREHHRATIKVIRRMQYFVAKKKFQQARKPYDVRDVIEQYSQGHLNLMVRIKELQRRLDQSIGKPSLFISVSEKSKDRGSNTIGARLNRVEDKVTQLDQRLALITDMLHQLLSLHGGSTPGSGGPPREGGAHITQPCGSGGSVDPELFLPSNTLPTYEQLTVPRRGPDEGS
Method in brief: (§1)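 Whole-cell patch clamp at room temperature on CHO cells (DMEM/F12, 10% FBS) transiently co-transfected with EGFP and hKCNQ1, rKCNQ2, rKCNQ3 A278T, hKCNQ4 or hKCNQ5; KCNQ2/3 at 1:1 cDNA ratio. Pipette solution 145 mM KCl, 5 mM MgATP, pH 7.3; bath 140 mM NaCl, 5 mM KCl, pH 7.4, under perfusion. V1/2 from Boltzmann fits; I/I0 is current amplitude with versus without compound; n = 4−6.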

[2] = target: T2, Potassium voltage-gated channel subfamily KQT member 4 (Homo sapiens) (UniProt P56696); assay: Agonist activity at human KCNQ4 channel expressed in CHO cells assessed as amplitude change of outward current at 10 uM by patch clamp method; type: cell-based; details: filed as agonist; method in brief: as §1
T2 sequence (whole entry): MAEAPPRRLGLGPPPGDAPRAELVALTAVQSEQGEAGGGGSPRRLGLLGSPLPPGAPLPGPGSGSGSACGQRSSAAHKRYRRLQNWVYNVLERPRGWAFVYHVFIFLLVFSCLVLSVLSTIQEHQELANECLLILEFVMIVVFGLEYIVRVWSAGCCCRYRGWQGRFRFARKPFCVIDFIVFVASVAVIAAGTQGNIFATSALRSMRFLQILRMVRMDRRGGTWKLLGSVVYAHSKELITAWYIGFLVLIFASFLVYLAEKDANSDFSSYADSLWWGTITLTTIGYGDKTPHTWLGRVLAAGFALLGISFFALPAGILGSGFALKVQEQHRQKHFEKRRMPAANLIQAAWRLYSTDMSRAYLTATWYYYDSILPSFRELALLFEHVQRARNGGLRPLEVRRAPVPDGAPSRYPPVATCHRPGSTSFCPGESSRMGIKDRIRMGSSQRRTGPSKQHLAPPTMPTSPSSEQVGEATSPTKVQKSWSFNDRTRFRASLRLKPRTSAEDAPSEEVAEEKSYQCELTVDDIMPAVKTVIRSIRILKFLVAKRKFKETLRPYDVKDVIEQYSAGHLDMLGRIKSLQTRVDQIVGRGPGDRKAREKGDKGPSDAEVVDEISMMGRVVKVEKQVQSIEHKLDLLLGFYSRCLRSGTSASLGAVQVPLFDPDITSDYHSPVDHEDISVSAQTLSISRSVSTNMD

[3] = target: Potassium voltage-gated channel subfamily KQT member 5 (Homo sapiens) (UniProt Q9NR82); assay: Agonist activity at human KCNQ5 channel expressed in CHO cells assessed as shift of half voltage of maximal activation at 10 uM by patch clamp method; type: cell-based; details: filed as agonist; method in brief: as §1
Potassium voltage-gated channel subfamily KQT member 5 (Homo sapiens), sequence (Q9NR82 whole entry): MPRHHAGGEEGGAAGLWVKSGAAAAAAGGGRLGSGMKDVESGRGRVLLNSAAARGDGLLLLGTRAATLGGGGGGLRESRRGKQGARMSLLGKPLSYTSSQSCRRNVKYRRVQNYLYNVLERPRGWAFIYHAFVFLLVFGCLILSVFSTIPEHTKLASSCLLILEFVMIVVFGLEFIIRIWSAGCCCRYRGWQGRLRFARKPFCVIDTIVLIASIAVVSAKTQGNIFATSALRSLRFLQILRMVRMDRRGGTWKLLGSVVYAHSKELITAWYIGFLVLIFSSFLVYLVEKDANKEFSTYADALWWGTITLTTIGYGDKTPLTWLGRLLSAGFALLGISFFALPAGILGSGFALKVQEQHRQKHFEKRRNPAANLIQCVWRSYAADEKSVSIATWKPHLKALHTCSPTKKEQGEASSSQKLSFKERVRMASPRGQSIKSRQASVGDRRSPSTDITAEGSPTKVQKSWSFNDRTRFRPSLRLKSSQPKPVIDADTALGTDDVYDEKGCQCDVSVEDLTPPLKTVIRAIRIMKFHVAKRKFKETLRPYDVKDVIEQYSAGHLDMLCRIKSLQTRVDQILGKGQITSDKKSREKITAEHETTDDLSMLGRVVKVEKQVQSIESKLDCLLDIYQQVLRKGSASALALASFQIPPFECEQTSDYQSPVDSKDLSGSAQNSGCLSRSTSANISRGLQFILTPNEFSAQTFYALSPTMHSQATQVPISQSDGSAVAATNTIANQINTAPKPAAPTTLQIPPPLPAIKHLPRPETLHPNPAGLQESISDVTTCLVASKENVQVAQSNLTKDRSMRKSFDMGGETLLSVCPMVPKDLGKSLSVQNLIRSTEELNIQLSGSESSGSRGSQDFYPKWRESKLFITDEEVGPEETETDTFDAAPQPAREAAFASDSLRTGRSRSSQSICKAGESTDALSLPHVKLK

[4] = species on record: Rattus norvegicus; assay: Potency index, ratio of Topiramate ED50 to test compound ED50 for anticonvulsant activity in MES induced rat model of seizure after 1 hr; type: functional
[5] = target: T2, Potassium voltage-gated channel subfamily KQT member 4 (Homo sapiens); assay: Agonist activity at human KCNQ4 channel expressed in CHO cells assessed as amplitude change of outward current at 0.1 uM by patch clamp method; type: cell-based; details: filed as agonist; method in brief: as §1
[6] = Metabolic stability in human liver microsomes assessed as half life; type: ADME, Microsome
[7] = target: CYP2C8 (Homo sapiens, UniProt P10632); assay: Inhibition of human liver microsome CYP2C8 at 0.10 to 50 uM preincubated with NADPH for 0.5 hrs followed by substrate addition by LC-MS/MS method relative to control; type: ADME; details: liver microsomes, dose 0.1-50 µM
CYP2C8, sequence (P10632 whole entry): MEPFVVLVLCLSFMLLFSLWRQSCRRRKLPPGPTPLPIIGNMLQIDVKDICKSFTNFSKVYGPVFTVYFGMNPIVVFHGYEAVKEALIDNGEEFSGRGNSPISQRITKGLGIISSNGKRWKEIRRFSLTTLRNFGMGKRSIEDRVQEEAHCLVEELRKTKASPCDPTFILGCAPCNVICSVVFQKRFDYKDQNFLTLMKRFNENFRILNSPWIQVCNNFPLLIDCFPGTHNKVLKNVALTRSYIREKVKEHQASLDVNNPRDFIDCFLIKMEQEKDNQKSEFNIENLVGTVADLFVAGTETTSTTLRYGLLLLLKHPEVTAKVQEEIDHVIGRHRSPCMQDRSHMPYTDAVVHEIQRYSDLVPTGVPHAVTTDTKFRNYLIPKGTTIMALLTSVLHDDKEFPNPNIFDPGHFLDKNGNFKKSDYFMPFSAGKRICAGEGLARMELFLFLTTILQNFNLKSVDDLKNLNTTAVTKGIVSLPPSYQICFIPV

[8] = target: CYP1A2 (Homo sapiens, UniProt P05177); assay: Ratio of IC50 for human liver microsome CYP1A2 in absence of NADPH to IC50 for human liver microsome CYP1A2 in presence of NADPH; details: liver microsomes, read-out: Ratio IC50
CYP1A2, sequence (P05177 whole entry): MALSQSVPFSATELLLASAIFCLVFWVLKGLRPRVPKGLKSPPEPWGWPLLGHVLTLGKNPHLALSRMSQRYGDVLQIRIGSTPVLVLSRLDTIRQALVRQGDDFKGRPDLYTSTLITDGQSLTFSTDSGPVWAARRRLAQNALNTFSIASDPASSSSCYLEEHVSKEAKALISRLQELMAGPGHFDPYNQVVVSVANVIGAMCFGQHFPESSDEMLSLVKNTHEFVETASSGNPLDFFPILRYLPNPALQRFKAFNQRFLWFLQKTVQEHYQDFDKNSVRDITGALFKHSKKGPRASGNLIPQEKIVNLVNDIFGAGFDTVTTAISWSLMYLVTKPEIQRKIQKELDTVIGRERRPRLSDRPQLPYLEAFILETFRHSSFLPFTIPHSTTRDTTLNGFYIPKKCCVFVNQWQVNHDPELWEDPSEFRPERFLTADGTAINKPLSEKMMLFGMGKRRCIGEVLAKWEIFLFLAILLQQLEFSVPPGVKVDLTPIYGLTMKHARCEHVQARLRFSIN

[9] = Drug concentration in Kunming mouse plasma at 5 mg/kg; type: ADME, organism-based; details: in vivo
Method in brief: (§2)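 Male KM mice (18−24 g) fasted 12 h before and 2 h after dosing, given 5 mg/kg orally in 5% DMSO/5% Tween 80/90% normal saline (n = 3 per time point). Aortic blood taken at 0.25–24 h and whole brain collected. Acetonitrile extraction with internal standard, then LC−MS/MS. Bioavailability calculated against the 2 mg/kg i.v. arm.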

[10] = Half life in Kunming mouse plasma at 5 mg/kg, po measured upto 24 hrs by LC-MS/MS method; type: ADME, organism-based; method in brief: as §2
[11] = Cmax in Kunming mouse brain at 5 mg/kg, po measured upto 24 hrs by LC-MS/MS method; type: ADME, organism-based; parameters: dose 5 mg/kg, time < 24 hrs, route po
Method in brief: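 KM male mice (18−24 g), fasted 12 h before and 2 h after dosing. HN37 given orally at 5 mg/kg in 5% DMSO/5% Tween 80/90% saline, or iv at 2 mg/kg after dilution in saline with 1% Tween 80; n = 3 per time point. Blood sampled 0.25–24 h (from 0.083 h after iv); whole brain taken after oral dosing. Plasma and brain extracted with acetonitrile, quantified by LC−MS/MS; AUC0−t by trapezoidal method.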

[12] = target: Potassium voltage-gated channel subfamily KQT member 2 (Rattus norvegicus) (UniProt O88943); assay: Potency index, ratio of retigabine EC50 to test compound EC50 for agonist activity at rat KCNQ2 channel expressed in CHO cells by patch clamp method; type: cell-based
Potassium voltage-gated channel subfamily KQT member 2 (Rattus norvegicus), sequence (O88943 whole entry): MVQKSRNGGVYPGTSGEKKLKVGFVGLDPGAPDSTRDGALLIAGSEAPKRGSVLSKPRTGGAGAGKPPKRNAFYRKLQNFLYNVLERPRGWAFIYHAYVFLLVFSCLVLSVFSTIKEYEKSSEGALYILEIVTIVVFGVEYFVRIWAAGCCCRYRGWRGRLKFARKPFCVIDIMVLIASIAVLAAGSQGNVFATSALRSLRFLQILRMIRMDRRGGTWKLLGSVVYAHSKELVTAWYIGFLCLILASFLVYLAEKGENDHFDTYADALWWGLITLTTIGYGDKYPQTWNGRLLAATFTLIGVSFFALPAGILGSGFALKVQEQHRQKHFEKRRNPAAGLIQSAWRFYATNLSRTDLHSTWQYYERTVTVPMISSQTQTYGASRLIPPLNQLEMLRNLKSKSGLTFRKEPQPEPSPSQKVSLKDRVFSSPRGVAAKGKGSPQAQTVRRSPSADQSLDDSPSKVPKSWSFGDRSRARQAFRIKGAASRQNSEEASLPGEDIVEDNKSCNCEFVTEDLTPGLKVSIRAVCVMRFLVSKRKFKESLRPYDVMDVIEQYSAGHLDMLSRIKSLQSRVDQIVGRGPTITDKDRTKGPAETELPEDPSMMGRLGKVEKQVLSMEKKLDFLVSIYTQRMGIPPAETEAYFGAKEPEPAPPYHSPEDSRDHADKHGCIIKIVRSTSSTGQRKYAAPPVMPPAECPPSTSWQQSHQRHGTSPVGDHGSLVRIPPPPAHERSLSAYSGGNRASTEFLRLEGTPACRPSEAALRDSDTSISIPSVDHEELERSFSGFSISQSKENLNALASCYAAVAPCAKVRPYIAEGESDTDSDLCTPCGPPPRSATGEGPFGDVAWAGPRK

[13] = target: Potassium voltage-gated channel subfamily KQT member 2/member 3 (Rattus norvegicus) (UniProt O88943+O88944); assay: Agonist activity at rat KCNQ2/3 channel expressed in CHO cells assessed as shift of half voltage of maximal activation at 0.1 uM by patch clamp method; type: cell-based; details: filed as agonist; method in brief: as §1
[14] = Metabolic stability in rat liver microsomes assessed as half life; type: ADME, Microsome

## CCOC(=O)Nc1ccc(NCc2ccc(F)cc2)cc1N [EZOGABINE]
[1]
  Activity: 1.01
[2]
  Activity: 2.85
[3]
  Activity: 0.09 mV

## C#CCN(Cc1ccc(F)cc1)c1cc(C)c(NC(=O)OC)c(C)c1
[4]
  Ratio ED50: 18.7
[5]
  Activity: 3.76
[6]
  half-life: 27.7 min
[7]
  inhibition at 0.5 h, up to 50 µM: < 25%
[8]
  IC50 shift: > 1.5
[9]
  concentration: 110 nM
[10]
  half-life: 117 min
[11]
  Cmax: 263 ng/mL
[12]
  Ratio EC50: 55
[13]
  Activity: -60.2 mV
[14]
  half-life: 23.7 min
